Only some compounds are listed: those with a hit (about 2% of all), similar ones and a draw of the others.
SR-BI DiI inh: blocks mouse SR-BI lipid uptake from DiI-HDL. Q61009. inhibition, % at 12.5 µM. hit rate 0.96% among 320,000. ldlA[mSR-BI] CHO cells, DiI-HDL uptake fluorescence, 3 h;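 active means mean replicate inhibition of at least 70% and a set share of replicates each scoring 70 or more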;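 further: 0% = median of neutral control wells and 100% = median of positive control wells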
Target sequence (Q61009 whole entry, looked up): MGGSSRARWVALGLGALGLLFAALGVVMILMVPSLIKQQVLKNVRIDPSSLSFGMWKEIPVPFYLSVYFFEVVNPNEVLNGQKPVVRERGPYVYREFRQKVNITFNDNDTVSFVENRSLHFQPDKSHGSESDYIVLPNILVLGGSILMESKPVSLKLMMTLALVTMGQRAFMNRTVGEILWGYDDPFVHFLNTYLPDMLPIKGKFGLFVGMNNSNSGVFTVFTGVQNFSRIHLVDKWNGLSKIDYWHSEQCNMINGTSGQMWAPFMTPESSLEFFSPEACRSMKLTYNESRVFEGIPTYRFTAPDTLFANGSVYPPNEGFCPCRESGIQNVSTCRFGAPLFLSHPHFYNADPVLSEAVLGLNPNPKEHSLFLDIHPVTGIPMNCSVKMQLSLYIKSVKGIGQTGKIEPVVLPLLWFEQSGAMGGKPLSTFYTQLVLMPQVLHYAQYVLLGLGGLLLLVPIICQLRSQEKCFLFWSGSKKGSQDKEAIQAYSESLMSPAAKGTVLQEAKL
dFosB act: activators of mouse delta FosB homodimer | P13346 | purified delta FosB, TAMRA-CDK5 oligo fluorescence polarization; percent of positive-control signal above neutral wells | activation, % at 25 µM | hit rate 0.99% among 340,000 | AID 493131;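 active means mean activation above about 17%, with every replicate also reaching it, limit read from the data, passing the limit was not always enough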
SR-BI DiI-HDL act: activators of SR-BI mediated HDL lipid uptake; CHO ldlA[mSR-BI] cells, DiI-HDL uptake fluorescence, 3 h; 100 = double the neutral-control signal; activation, % at 12.5 µM; hit rate 0.096% among 320,000; AID 504775;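 active means mean replicate activation of at least 60% and every replicate at or above 60%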;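 further: 0% = median plate neutral-control signal and 100% = twice that signal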
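Test system: SR-BI-overexpressing, LDLR-lacking CHO cells. Measured by: DiI fluorescence, bottom read. Medium: Ham's F12 with 0.5% BSA, HEPES 25 mM, pH 7.4. Timing: 3 h uptake period with compound, 37 °C.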
CDK5 inh: inhibitors of human CDK5/p35 kinase. Q00535+Q15078. Recombinant CDK5/p35, ADP-Glo luminescence, 60 min. inhibition, % at 10 µM. hit rate 0.01% among 330,000. AID 488839;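 active means highest replicate inhibition of at least 50% and at least 75% of replicates reaching 50%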;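 further: plate controls were DMSO neutral control for no effect and GW8510 at 10 µM for full effect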
* marks the source's active call; other numbers are inactive results; ? = inconclusive; . = no result shown.

SMILES	SR-BI DiI inh	dFosB act	SR-BI DiI-HDL act	CDK5 inh
Cc1cc(N/N=C/c2ccc(O)c(C)c2O)nc(-c2ccccc2O)n1	104*	2	-104	-1
O=C(C[n+]1ccn(-c2ccccc2)c1)c1ccc([N+](=O)[O-])cc1	-12	-1	12	0
O=C(N/N=C/c1cc(Br)cc(Br)c1O)c1cccc(S(=O)(=O)N2CCOCC2)c1	.	-5	.	0
CCOc1ccc(NC(=O)CCC(=O)NNC(=O)COc2ccc(C)cc2)cc1	4	-5	-4	1
C=CCNC(=O)c1cc(-c2ccc3c(c2)OCO3)on1	-6	8	6	0
Cc1c(NC(=O)c2cc3nc(-c4ccc(Cl)cc4)cc(C(F)(F)F)n3n2)c(=O)n(-c2ccccc2)n1C	70*	-2	-70	-1
CCOc1cccc(CNc2ccc(O)cc2)c1OCc1ccccc1Cl	81*	-11	-81	2
COc1ccc(CC(=O)Nc2ccc(C(=O)NCC(C)C)cc2)cc1	6	28*	-6	1
CCN1C(=O)[C@H]2[C@@H](c3ccc(-c4ccc(OC)cc4)c(OC)c3)N[C@@](CC(C)C)(C(=O)OC)[C@H]2C1=O	35	0	-35	1
CC(C)c1ccccc1NC(=O)C1C2C=CC(C2)C1C(=O)O (stereo not drawn)	-15	9	15	0
Cc1nn(C(C)C(=O)NCCN2CCCC2)c(=O)c2c1sc1ccccc12 (stereo not drawn)	-20	-3	20	0
CC1CCc2c(sc3ncnc(NCCCOC(C)C)c23)C1 (stereo not drawn)	75*	-8	-75	3
CC1CCc2sc(NC(=O)c3ccc(N4C(=O)CCC4=O)cc3)c(C(N)=O)c2C1 (stereo not drawn)	59	7	-59	2
S=C(NCc1ccccc1)NCc1ccccc1Cl	8	-8	-8	0
Oc1ccccc1N=Nc1ccccc1O	87*	-6	-87	1
Cc1cc(Br)cnc1NC(=S)Nc1ccc(F)cc1F	10	-8	-10	1
Cc1c(NC(=O)/C(C#N)=C/c2ccc(-c3ccc(Cl)c(Cl)c3)o2)c(=O)n(-c2ccccc2)n1C	74*	8	-74	2
CC(C)Oc1ccc(C(=O)Nc2ccc(N3CCN(C(=O)c4ccco4)CC3)cc2)cc1	74*	-8	-74	1
Cc1cccc(NC(=O)CCS(=O)(=O)c2cccc3nsnc23)c1C	-70	2	70*	-1
COC(=O)[C@]1(CC(C)C)N[C@H](c2ccc(-c3ccc(F)cc3)c(OC)c2)[C@@H]2C(=O)N(C)C(=O)[C@@H]21	89*	-7	-89	-2
O=C(NNc1ccc([N+](=O)[O-])cc1)Nc1ccccc1	13	0	-13	0
O=C(c1ccco1)N1CCCC(c2nc3c(nnn3Cc3ccc(Cl)cc3Cl)c(=O)[nH]2)C1 (stereo not drawn)	.	-7	.	-2
O=C(NCCCNC(=O)c1c(F)cccc1F)c1c(F)cccc1F	78*	-1	-78	2
Cn1c(C(=O)NN)cc2cc(Oc3ccccc3)ccc21	79*	-7	-79	1
COc1cc(/C=C/C(=O)OCC(=O)c2c(N)n(C)c(=O)n(C)c2=O)ccc1O	40	-5	-40	1
SMILES	SR-BI DiI inh	dFosB act	SR-BI DiI-HDL act	CDK5 inh
Cc1ccccc1C(=O)c1cccn1CC(=O)NCc1cccc(Cl)c1	12	-2	-12	2
CSc1ccccc1NC(=O)c1cc(-c2cccnc2)nc2ccc(Br)cc12	55	27*	-55	0
CC1CCc2c(sc3ncnc(NCc4cccnc4)c23)C1 (stereo not drawn)	22	0	-22	2
Cc1cc(N/N=C/c2ccc(N(C)C)cc2)nc(NCc2ccccc2)n1	81*	8	-81	0
Cc1c(NC(=O)/C(C#N)=C/c2ccc(-c3cccc(Cl)c3)o2)c(=O)n(-c2ccccc2)n1C	62	-4	-62	0
O=C(N/N=C/c1cc(Cl)cc([N+](=O)[O-])c1O)c1cccc(S(=O)(=O)N2CCOCC2)c1	125*	-5	-125	0
OC1CCCN(Cc2ccc3ccc4cccc5ccc2c3c45)C1 (stereo not drawn)	3	68*	-3	-2
CCN(CC)CCCNc1nc2cc(OC)c(OC)cc2c2nc(-c3ccccc3)nn12	-17	181*	17	0
COc1cc(/C=C2/C(=N)N3C=CSC3=NC2=O)ccc1OCCCOc1c(C)cccc1C	81*	-8	-81	0
COc1ccc(-c2nnc(SCC(=O)c3ccc[nH]3)o2)cc1	-1	6	1	2
Cc1[nH]n(-c2ccccc2)c(=O)c1/C=N/NC(=O)c1ccccc1F	106*	2	-106	0
N=c1c(-c2nc3ccccc3[nH]2)cc(C(=O)c2ccco2)nn1-c1ccccc1	73*	9	-73	-1
Cc1ccc2c(c1)N(CC(=O)Nc1ncccc1C)C(=O)C(C(C)C)O2 (stereo not drawn)	-23	5	23	-4
O=C(Cn1c2ccccc2c(=O)c2cc([N+](=O)[O-])ccc21)Nc1ccccc1Cl	17	63*	-17	1
CCN(CC)S(=O)(=O)c1cccc(C(=O)Nc2cc(C)cc(C)c2)c1	77*	-10	-77	-1
O=C1C=C(c2ccccc2C(F)(F)F)C[C@@H](c2ccc3c(c2)OCO3)C1	6	5	-6	-2
C#CCOCCOCCOCCNc1nc(N2CCN(C(=O)CCCCCCCCCCNC(=O)Cn3cc(CCCCCN)nn3)CC2)nc(N2CCN(C(=O)CCCCCCCCCCNC(=O)[C@H]([C@@H](C)CC)n3cc(CCCCN=C(N)N)nn3)CC2)n1	84*	-213	-84	4
Cc1ccc(-c2nnc(N3CCOCC3)c3ccccc23)cc1S(N)(=O)=O	14	-15	-14	0
COc1ccccc1CNC(=O)CN(C)CC(=O)Nc1ccccc1Br	26	-16	-26	0
CCN(CC)CCCNc1nc2ccccc2c2nc(-c3ccncc3)nn12	10	67*	-10	1
COc1ccccc1CNC(=O)C(=O)c1cn(CC(=O)N2CCCC2)c2ccccc12	78*	-4	.	-2
COc1ccc(C(C(=O)NC2CCCCC2)N(C(=O)c2snc(C(N)=O)c2N)c2ccc(OC)cc2OC)cc1 (stereo not drawn)	-11	?	11	0
CC[n+]1ccc(/C=C/c2ccc(N(C)C)cc2)c2ccccc21	9	47*	-9	14
C/C(=N\NC(=O)c1c(Cl)c(C)nn1C)c1ccc(NC(=O)C2CCC2)cc1	31	1	-31	1

Assay outcomes deposited in PubChem by Broad Institute.
